Results on 14 compounds are retold here after PubChem BioAssay.

Assay [1] in a line: reducers of endogenous Her2 protein level, primary screen, SKBR3 breast tumor cells, AlphaScreen, ATP viability (AID 461;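 active = Her2 level under about 52% in both replicate screens, with viability over 70% of control, limit read from the data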;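 as to Her2 level: lower value means less Her2 protein in the cells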;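 as to viability: percent of carrier control wells set as 100% viability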). Particulars: 18-24 h, measured here: SKBR3 viability, ATP luminescence, at 10 µM. Background: Alpha assays give light when donor and acceptor beads are brought close together.
Assay [2] addresses Receptor tyrosine-protein kinase erbB-2 (Homo sapiens) (UniProt P04626). Described as above. The following applies: 18-24 h, at 10 µM, stronger effect = lower value.
The nature of assay [3]: SK-BR-3 cell growth inhibitors, pilot screen, 24 h, human (AID 572;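 active = viability at or below 10% of carrier control in both of two separate runs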;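 also: compound exposure lasted between 18 and 24 h rather than exactly 24 h; 100% = carrier-treated control wells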). Particulars: SK-BR-3 viability, CellTiter-Glo luminescence, at 10 µM, stronger effect = lower value. For orientation: In ATP-based viability assays light output follows the ATP content of the culture.
Assay [4] can be described thus: HUVEC growth inhibition – cell-based, human, primary screen (AID 575).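 Also: 100% = median of untreated cell wells with 0.1% DMSO on each plate.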 The following applies: HUVEC proliferation, CellTiter-Glo luminescence, 72 h; at 10 µM; stronger effect = lower value. The gist of the method: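 Assay system: Primary human umbilical vein endothelial cells | Quantity: 1250 cells per well | Medium: Supplemented EBM, 2% fetal bovine serum | Detection: CellTiter-Glo luminescence measuring cellular ATP | Read-out: % viability vs DMSO wells | Plate: Collagen-coated 384-well format | Times: 72 h exposure, 37 °C, 5% CO2, 30 min RT equilibration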

Assay [5] in a line: growth inhibitors of H69AR lung tumor, primary screen, human, duplicate replicates (AID 580;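 active = viability at or under a set limit in both replicates, limit being median viability minus 3 SD, cut at about 48% in these data, passing the limit was not always enough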;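 also: 100% = mean luminescence of untreated wells and 0% = no signal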). Particulars: H69AR lung tumor cells viability, ATP luminescence, 72 h; at 10 µM; stronger effect = lower value.
The nature of assay [6]: reversal of MRP1-mediated doxorubicin resistance, pilot screen, H69AR cells, doxorubicin co-treatment (AID 601;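 active = viability loss from added drug above about 55%, and viability with drug at most 40%, in both replicates, limit read from the data, passing the limit was not always enough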). The following applies: CellTiter-Glo, 72 h, at 10 µM; for differential viability (reversal): stronger effect = higher value.
The nature of assay [7]: 384-well plate pilot, post-Golgi transport modulator project, inhibition of yeast transport mutant growth (AID 636; in the data active = inhibition above about 31%). The following applies: absorbance 615 nm, about 18 h, stronger effect = higher value.
A short description of assay [8]: growth suppression of yeast trafficking mutant, preliminary HTS, modulators of trafficking downstream of Golgi apparatus project, 1536-format plate, OD 615 nm (AID 637; in the data active = inhibition above about 30%). The following applies: yeast transport mutant growth, absorbance 615 nm, 18 h; stronger effect = higher value.
Where [9] appears, read: H69AR cells + 2 uM doxorubicin, measured here: viability with 2 uM doxorubicin, stronger effect = lower value.
[10] abbreviates: H69AR cells, compound alone cytotoxicity.

Structures are written as SMILES. Activity calls are given as the source filed them.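 The calls were made as follows, unless noted: active = viability at or below 30% in both replicate assays; inconclusive = viability at or below 30% in just one of the two assays; inactive = the rest.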

Chain of Receptor tyrosine-protein kinase erbB-2 (Homo sapiens) (P04626 whole entry, looked up): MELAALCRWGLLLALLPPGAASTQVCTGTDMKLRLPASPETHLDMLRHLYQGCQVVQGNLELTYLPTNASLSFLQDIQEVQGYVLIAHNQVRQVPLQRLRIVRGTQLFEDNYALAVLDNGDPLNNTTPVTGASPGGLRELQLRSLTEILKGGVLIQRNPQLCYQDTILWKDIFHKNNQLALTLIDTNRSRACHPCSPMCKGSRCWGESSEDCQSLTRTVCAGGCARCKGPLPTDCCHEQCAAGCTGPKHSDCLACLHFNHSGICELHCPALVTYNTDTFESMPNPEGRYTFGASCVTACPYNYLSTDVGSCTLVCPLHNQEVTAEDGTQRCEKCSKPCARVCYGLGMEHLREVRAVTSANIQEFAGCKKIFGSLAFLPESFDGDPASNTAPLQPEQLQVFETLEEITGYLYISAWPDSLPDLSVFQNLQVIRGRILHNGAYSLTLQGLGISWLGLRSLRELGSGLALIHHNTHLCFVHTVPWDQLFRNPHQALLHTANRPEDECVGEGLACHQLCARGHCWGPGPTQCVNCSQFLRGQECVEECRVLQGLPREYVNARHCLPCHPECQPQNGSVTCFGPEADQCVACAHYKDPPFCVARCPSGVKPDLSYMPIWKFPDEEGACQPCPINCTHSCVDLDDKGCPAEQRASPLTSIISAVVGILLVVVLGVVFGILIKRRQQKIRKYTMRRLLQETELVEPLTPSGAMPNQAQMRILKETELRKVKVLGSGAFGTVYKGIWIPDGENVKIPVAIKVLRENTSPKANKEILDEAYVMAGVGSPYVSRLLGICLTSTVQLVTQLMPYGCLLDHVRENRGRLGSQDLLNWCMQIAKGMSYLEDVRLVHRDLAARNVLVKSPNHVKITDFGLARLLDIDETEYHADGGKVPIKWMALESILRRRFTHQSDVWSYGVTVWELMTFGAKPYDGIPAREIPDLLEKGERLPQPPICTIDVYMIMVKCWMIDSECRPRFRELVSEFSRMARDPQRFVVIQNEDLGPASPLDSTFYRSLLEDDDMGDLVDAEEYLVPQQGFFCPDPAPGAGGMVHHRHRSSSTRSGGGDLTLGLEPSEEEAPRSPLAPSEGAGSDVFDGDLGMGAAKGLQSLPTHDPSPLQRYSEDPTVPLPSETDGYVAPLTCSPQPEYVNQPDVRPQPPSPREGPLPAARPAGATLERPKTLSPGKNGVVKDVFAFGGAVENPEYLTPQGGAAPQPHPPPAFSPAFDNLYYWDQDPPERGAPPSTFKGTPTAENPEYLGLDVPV

Usually viability stands for a read-out of living cells in per cent, often relative to untreated cells. Usually inhibition stands for the change of the read-out against control, counted positive when it falls. For `CCOC(=O)c1sc2nc(C)cc(C)c2c1N`, the viability in assay [1] is 105%; in assay [3] it was 105% (inactive); in assay [4], 110% (inactive); in assay [5], 98.4% (inactive); in assay [6] (setting [9]), 82.8%; in assay [6] (setting [10]), 98.4%. Also, the Her2 level in assay [2] was 95% (inactive). In addition, the differential viability (reversal) in assay [6] (H69AR cells + 2 uM doxorubicin) is 15.6% (inactive). Besides, the results for the inhibition in assay [7] and in assay [8] were -5.07% (inactive) and 4.52% (inactive), respectively.
With `CCCCC(c1nnnn1CS(=O)(=O)c1ccc(C)cc1)N1CCN(c2ccccc2)CC1` (stereo not given), the viability in assay [1] was 102%; in assay [3], 102% (inactive); in assay [4], 69.5% (inactive); in assay [5] it was 90.6% (inactive); in assay [6] (setting [9]), 91.3%; in assay [6] (setting [10]), 90.6%. In addition, in assay [2], the Her2 level is 88% (inactive). The differential viability (reversal) in assay [6] (H69AR cells + 2 uM doxorubicin) was -0.75% (inactive). Further, the inhibition is -3.29% (inactive) in assay [7] and -1.27% (inactive) in assay [8].
Regarding `CNC(=O)CC(C(=O)O)c1ccc(OC(C)C)cc1` (stereo not given), the viability in assay [1] is 105%; in assay [3], 105% (inactive); in assay [4] it was 92.3% (inactive); in assay [5], 90% (inactive); in assay [6] (setting [9]), 85.7%; in assay [6] (setting [10]), 90%. The Her2 level in assay [2] is 85.5% (inactive). In addition, the differential viability (reversal) in assay [6] (H69AR cells + 2 uM doxorubicin) was 4.31% (inactive). The inhibition in assay [7] is -5.07% (inactive); in assay [8], 1.75% (inactive).
For `CCN(CC)c1ccc(NC(=O)c2[nH]c(C)c(C(C)=O)c2C)c(C)c1`, the viability in assay [1] was 92.5%; in assay [3], 92.5% (inactive); in assay [4], 93.1% (inactive); in assay [5], 74.8% (inactive); in assay [6] (setting [9]) it was 75.9%; in assay [6] (setting [10]), 74.8%. Also, in assay [2], the Her2 level was 91% (inactive). Further, in assay [6] (H69AR cells + 2 uM doxorubicin), the differential viability (reversal) is -1.04% (inactive). Moreover, the figures for the inhibition in assay [7] and in assay [8] were -0.39% (inactive) and -8.06% (inactive), respectively.
Take `CCOc1ccc(C(=O)N(CN2CCCC2=O)c2ccc(C)cc2)cc1`: the viability in assay [1] is 125%; in assay [3], 125% (inactive); in assay [4], 116% (inactive); in assay [5] it was 95.1% (inactive); in assay [6] (setting [9]) it was 87.2%; in assay [6] (setting [10]) it was 95.1%. For the same compound, the Her2 level in assay [2] was 114% (inactive). The differential viability (reversal) in assay [6] (H69AR cells + 2 uM doxorubicin) is 7.87% (inactive). Besides, the inhibition in assay [7] was -6% (inactive); in assay [8], 1.94% (inactive).
In the case of `O=C1CC(N2CCN(C3CCc4ccccc4C3)CC2)C(=O)N1c1ccccc1` (stereo not given), the viability in assay [1] is 89.5%; in assay [3], 89.5% (inactive); in assay [4] it was 102% (inactive); in assay [5], 91.6% (inactive); in assay [6] (setting [9]), 90%; in assay [6] (setting [10]), 91.6%. Besides, the Her2 level in assay [2] was 97.5% (inactive). Further, the differential viability (reversal) in assay [6] (H69AR cells + 2 uM doxorubicin) is 1.58% (inactive). The values for the inhibition in assay [7] and in assay [8] were -1.95% (inactive) and 3.93% (inactive), respectively.
With `CCCOC(=O)c1[nH]c2c(c1C)C(=O)CC(c1ccc(OC)c(OC)c1)C2` (stereo not given), the viability is 99% in assay [1]; 99% (inactive) in assay [3]; 84.7% (inactive) in assay [4]; 96% (inactive) in assay [5]; 95.3% in assay [6] (setting [9]); 96% in assay [6] (setting [10]). Also, the Her2 level in assay [2] was 151% (inactive). Besides, the differential viability (reversal) in assay [6] (H69AR cells + 2 uM doxorubicin) is 0.765% (inactive). The inhibition in assay [7] is 2.63% (inactive); in assay [8], -11.2% (inactive).
On to `COc1ccc(S(=O)(=O)NCCC(=O)NC2CCCCCCC2)cc1`, for which the viability in assay [1] is 108%; in assay [3], 108% (inactive); in assay [4], 105% (inactive); in assay [5], 88.6% (inactive); in assay [6] (setting [9]), 86.3%; in assay [6] (setting [10]), 88.6%. In addition, the Her2 level in assay [2] was 85.5% (inactive). In assay [6] (H69AR cells + 2 uM doxorubicin), the differential viability (reversal) was 2.31% (inactive). The inhibition is 0% (inactive) in assay [7] and -8.2% (inactive) in assay [8].
In the case of `FC(F)(F)c1nnc2sc(-c3cccs3)nn12`, the viability was 102% in assay [1]; 102% (inactive) in assay [3]; 93.9% (inactive) in assay [4]; 113% (inactive) in assay [5]; 93% in assay [6] (setting [9]); 113% in assay [6] (setting [10]). Besides, the Her2 level in assay [2] is 86.5% (inactive). In assay [6] (H69AR cells + 2 uM doxorubicin), the differential viability (reversal) is 19.7% (inactive). The inhibition was -7.43% (inactive) in assay [7] and 4.6% (inactive) in assay [8].
With `COc1ccc(-c2[nH]nc3c2C(c2ccccc2OC(=O)N2CCOCC2)C(C#N)=C(N)O3)cc1` (stereo not given), the viability in assay [1] is 120%; in assay [3], 120% (inactive); in assay [4], 96.2% (inactive); in assay [5] it was 88.9% (inactive); in assay [6] (setting [9]), 87%; in assay [6] (setting [10]) it was 88.9%. In addition, in assay [2], the Her2 level is 85.5% (inactive). The differential viability (reversal) in assay [6] (H69AR cells + 2 uM doxorubicin) was 1.89% (inactive). The inhibition in assay [7] was -1.58% (inactive); in assay [8], -1.45% (inactive).
As to `O=C(NCc1ccccn1)Nc1ccc2c(c1)OCO2`, the viability is 100% in assay [1]; 100% (inactive) in assay [3]; 78.7% (inactive) in assay [4]; 92.4% (inactive) in assay [5]; 87.4% in assay [6] (setting [9]); 92.4% in assay [6] (setting [10]). The Her2 level in assay [2] was 102% (inactive). In assay [6] (H69AR cells + 2 uM doxorubicin), the differential viability (reversal) is 4.97% (inactive). The inhibition was -2.37% (inactive) in assay [7] and -0.95% (inactive) in assay [8].
On to `O=C(OCC(=O)c1c[nH]c2ccccc12)C1=COCCO1`, for which the viability in assay [1] is 96%; in assay [3], 96% (inactive); in assay [4], 100% (inactive); in assay [5], 97.5% (inactive); in assay [6] (setting [9]), 100%; in assay [6] (setting [10]), 97.5%. Also, the Her2 level in assay [2] is 76.5% (inactive). Moreover, the differential viability (reversal) in assay [6] (H69AR cells + 2 uM doxorubicin) is -2.48% (inactive). Besides, the inhibition was -6.62% (inactive) in assay [7] and 6.17% (inactive) in assay [8].
For `Cc1nc2nc(SCC(=O)NCc3ccco3)nn2c(C)c1Cc1ccccc1`, the viability in assay [1] is 83%; in assay [3], 83% (inactive); in assay [4] it was 97.3% (inactive); in assay [5], 75.2% (inactive); in assay [6] (setting [9]), 77.2%; in assay [6] (setting [10]) it was 75.2%. In addition, the Her2 level in assay [2] was 108% (inactive). For the same compound, in assay [6] (H69AR cells + 2 uM doxorubicin), the differential viability (reversal) was -2% (inactive). Also, the inhibition in assay [7] was -5.27% (inactive); in assay [8] it was -3% (inactive).
Consider `Cc1cc(Br)ccc1NC(=O)CCN1C(=O)c2ccncc2C1=O`, for which the viability is 104% in assay [1]; 104% (inactive) in assay [3]; 86.1% (inactive) in assay [4]; 95.6% (inactive) in assay [5]; 91.7% in assay [6] (setting [9]); 95.6% in assay [6] (setting [10]). Also, the Her2 level in assay [2] is 113% (inactive). In addition, the differential viability (reversal) in assay [6] (H69AR cells + 2 uM doxorubicin) was 3.85% (inactive). For the same compound, the inhibition in assay [7] is -3.78% (inactive); in assay [8], -9.18% (inactive).
